Active and inactive are the calls of the source. The calls are words filed in the database; no cut-off is given here.
Experiments:
[1] = Half life in human hepatocytes at 1 uM; type: ADME, cell-based, Hepatocyte
Summary of the method: (§1)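 Freshly isolated human hepatocytes (0.5 x 10⁶ cells/ml) in Williams medium E with compound at 1 μM. Reaction started by adding cells. Sampled at 0, 10, 30 and 60 min in duplicate, quenched with acetonitrile containing warfarin, then LC-MS/MS.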

[2] = Intrinsic clearance in human hepatocytes assessed per 10^6 cells at 1 uM after 10 to 60 mins by LC-MS/MS analysis in presence of NADPH; type: ADME, cell-based, Hepatocyte; conditions: read-out: CLH; summary of the method: as §1
[3] = target: T1, Peroxisome proliferator-activated receptor alpha (Homo sapiens, UniProt Q07869); assay: Agonist activity at PPARalpha (unknown origin)
T1 sequence (Q07869 whole entry): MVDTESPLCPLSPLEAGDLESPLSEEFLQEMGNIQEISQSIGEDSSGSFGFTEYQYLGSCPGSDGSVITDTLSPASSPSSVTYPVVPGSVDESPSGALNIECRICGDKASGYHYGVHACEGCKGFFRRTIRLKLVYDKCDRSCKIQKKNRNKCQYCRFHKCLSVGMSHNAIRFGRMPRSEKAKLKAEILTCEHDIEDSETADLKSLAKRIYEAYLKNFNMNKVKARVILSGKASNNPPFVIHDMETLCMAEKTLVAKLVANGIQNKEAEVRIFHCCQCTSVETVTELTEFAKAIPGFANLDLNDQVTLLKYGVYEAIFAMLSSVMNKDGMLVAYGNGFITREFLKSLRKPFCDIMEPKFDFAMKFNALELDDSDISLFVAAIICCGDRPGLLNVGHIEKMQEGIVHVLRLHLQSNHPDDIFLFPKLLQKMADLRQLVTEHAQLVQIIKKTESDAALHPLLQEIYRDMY
Summary of the method: (§2)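 Single agonist-mode profiling at ten concentrations against FXR, PPARα, PPARγ and RXRα, run as an outside screening service.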

Bile acid receptor = target: T2, Bile acid receptor (Homo sapiens, UniProt Q96RI1); assay: Agonist activity at FXR (unknown origin); summary of the method: as §2
T2 sequence (Q96RI1 whole entry): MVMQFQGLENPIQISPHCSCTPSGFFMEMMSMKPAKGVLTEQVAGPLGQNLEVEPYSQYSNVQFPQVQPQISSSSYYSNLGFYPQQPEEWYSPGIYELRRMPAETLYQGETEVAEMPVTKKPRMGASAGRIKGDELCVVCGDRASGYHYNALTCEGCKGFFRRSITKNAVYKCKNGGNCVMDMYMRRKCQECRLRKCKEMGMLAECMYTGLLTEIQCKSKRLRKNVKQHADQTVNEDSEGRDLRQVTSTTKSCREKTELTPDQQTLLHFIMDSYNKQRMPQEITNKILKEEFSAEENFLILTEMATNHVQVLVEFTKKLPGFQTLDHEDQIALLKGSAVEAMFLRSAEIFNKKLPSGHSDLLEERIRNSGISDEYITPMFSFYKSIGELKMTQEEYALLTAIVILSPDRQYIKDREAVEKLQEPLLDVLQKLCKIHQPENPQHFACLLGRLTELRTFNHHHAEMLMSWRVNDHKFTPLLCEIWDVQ

[4] = target: T3, Lipoprotein lipase (Bos taurus) (UniProt P11151); assay: Induction of bovine LPL stabilization using intralipid as substrate at 6.25 uM preincubated for 10 mins with human recombinant ANGPTL4 followed by substrate addition measured after 45 mins relative to control
T3 sequence (whole entry): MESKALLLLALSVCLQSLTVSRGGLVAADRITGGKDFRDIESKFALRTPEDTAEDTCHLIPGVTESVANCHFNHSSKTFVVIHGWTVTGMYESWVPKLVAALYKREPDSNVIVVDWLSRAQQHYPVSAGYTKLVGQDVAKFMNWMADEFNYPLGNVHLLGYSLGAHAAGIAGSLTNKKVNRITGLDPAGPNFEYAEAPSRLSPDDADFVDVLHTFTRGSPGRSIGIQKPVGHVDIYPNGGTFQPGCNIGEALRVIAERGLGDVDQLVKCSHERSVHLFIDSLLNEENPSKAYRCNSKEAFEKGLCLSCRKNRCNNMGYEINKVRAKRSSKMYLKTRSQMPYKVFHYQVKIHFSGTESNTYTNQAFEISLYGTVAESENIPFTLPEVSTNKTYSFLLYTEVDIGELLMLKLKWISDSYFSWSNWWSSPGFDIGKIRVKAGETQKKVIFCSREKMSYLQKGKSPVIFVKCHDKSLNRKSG
Summary of the method: (§3)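 Compound in DMSO in buffer (50 mM potassium phosphate pH 7.4, 0.15 M NaCl, 0.01% Triton X-100), with human ANGPTL4 N-terminal fragment (aa 26-184, 75 nM final) and bovine LPL (15 nM final). Preincubated 10 min at 25 °C with shaking. Stopped after 45 min with 2.5% Triton X-100, and NEFA measured enzymatically. Activity normalised between DMSO+LPL+ANGPTL4 (0%) and DMSO+LPL (100%).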

[5] = Apparent permeability across basolateral to apical side in human Caco2 cells at 10 uM after 15 to 60 mins; type: ADME, cell-based; conditions: Caco-2
Lipoprotein lipase = target: T4, Lipoprotein lipase (Bos taurus, UniProt P11151); assay: Induction of bovine LPL stabilization using intralipid as substrate preincubated for 10 mins with human recombinant ANGPTL4 followed by substrate addition measured after 45 mins relative to control; summary of the method: as §3
T4 sequence (P11151 whole entry): T3 sequence (whole entry)

Mus musculus = assay: Hypolipidemic activity in C57B16/J mouse assessed as reduction in plasma triglyceride level at 10 mg/kg, ip qd administered for 4 days followed by olive oil injection through oral gavage one hour post last dose measured at 180 mins; type: functional, organism-based
Summary of the method: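 Female C57B16/J mice, 8-9 weeks, about 18 g, n = 8/group. Given 10 mg/kg i.p. once daily for 4 days, 0.5 ml in PBS pH 7.4 with 3% DMSO and 0.2% Triton X-100. Fasted 8 h before the last dose, then 0.2 ml oral olive oil gavage 1 h after it. Tail-vein EDTA plasma taken at baseline and every 60 min to 180 min. TG measured enzymatically, reported as mean ± SD.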

[6] = Fraction unbound in human plasma at 10 uM after 4 hrs by rapid equilibrium dialysis method; type: ADME, cell-free
Summary of the method: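 Rapid equilibrium dialysis of pooled human plasma from two male and two female non-smoking donors. Compound typically 10 μM final, dialysed against isotonic phosphate buffer pH 7.4 at 37 °C for 4 h with rapid rotation. Proteins precipitated with methanol containing warfarin internal standard, then both compartments analysed by LC-MS/MS.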

half-life at 1 µM [1]: > 2 h
hepatocyte CLint at 1 µM [2]: 12 µL/min/1e6 cells
EC50 [3]: > 100 µM
EC50 (Bile acid receptor): > 100 µM
Activity [4]: 16%
Papp B→A at 10 µM [5]: 31 ×10⁻⁶ cm/s
EC50 (Lipoprotein lipase): 6 µM
Fu [6]: < 0.01%
SMILES: Cc1ccc(NC(=O)c2cc(-n3cc4ccc(C(=O)O)cc4n3)ccc2N2CCCCC2)cc1
Activity (Mus musculus): Active

— ChEMBL document CHEMBL3745639, “Structure-activity relationships for lipoprotein lipase agonists that lower plasma triglycerides in vivo” (Eur J Med Chem, 2015)
